Source: ChEMBL document CHEMBL1151972, “Cytotoxic asterosaponins capable of promoting polymerization of tubulin from the starfish Culcita novaeguineae” (J Nat Prod, 2009)

Legend:
[1] = target: T1, Tubulin (Sus scrofa) (UniProt P02554+P02550); assay: Induction of pig brain tubulin polymerization assessed as end point promote coefficient at 11.7 uM by first high-throughput screening end-point assay
Method in brief: (§1)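 Tubulin prepared from pig brain; first high-throughput screening step. Polymerization followed by turbidity, end-point reading of the absorbance change at 350 nm, expressed as Pe (percent end-point promote coefficient). Samples above 20% Pe counted as active. Three independent experiments, eight replicate wells each.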

[2] = target: T1, Tubulin (Sus scrofa); assay: Induction of pig brain tubulin polymerization assessed as kinetic promote coefficient at 11.7 uM by first high-throughput screening end-point assay
[3] = target: T1, Tubulin (Sus scrofa); assay: Induction of pig brain tubulin polymerization assessed as end point promote coefficient at 9.3 uM by first high-throughput screening end-point assay; method in brief: as §1
[4] = test system: Bel-7402; assay: Cytotoxicity against human Bel7402 cells after 72 hrs by SRB assay; assay type: functional, cell-based; settings: Bel-7402, 72 h
Method in brief: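 Human hepatoma BEL7402 cells; sulforhodamine B protein-staining assay after 72 h exposure. Dose-response curves plotted. IC50 = concentration giving 50% reduction in absorbance relative to control cells. Three independent experiments, each concentration in three replicate wells.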

[5] = test system: K562; assay: Cytotoxicity against human K562 cells after 72 hrs by MTT assay; assay type: functional, cell-based; settings: K562, 72 h
Method in brief: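 Human leukemia K-562 cells; MTT colorimetric viability assay after 72 h exposure. IC50 read from dose-response curves as the concentration giving 50% lower absorbance than control cells. Mean of three independent experiments, triplicate wells per concentration.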

[6] = target: T1, Tubulin (Sus scrofa); assay: Induction of pig brain tubulin polymerization assessed as kinetic promote coefficient at 9.3 uM by first high-throughput screening end-point assay
[7] = target: T1, Tubulin (Sus scrofa); assay: Induction of pig brain tubulin polymerization assessed as end point promote coefficient at 8.9 uM by first high-throughput screening end-point assay; method in brief: as §1
[8] = target: T1, Tubulin (Sus scrofa); assay: Induction of pig brain tubulin polymerization assessed as kinetic promote coefficient at 8.9 uM by first high-throughput screening end-point assay

T1 sequence (P02550 whole entry, looked up): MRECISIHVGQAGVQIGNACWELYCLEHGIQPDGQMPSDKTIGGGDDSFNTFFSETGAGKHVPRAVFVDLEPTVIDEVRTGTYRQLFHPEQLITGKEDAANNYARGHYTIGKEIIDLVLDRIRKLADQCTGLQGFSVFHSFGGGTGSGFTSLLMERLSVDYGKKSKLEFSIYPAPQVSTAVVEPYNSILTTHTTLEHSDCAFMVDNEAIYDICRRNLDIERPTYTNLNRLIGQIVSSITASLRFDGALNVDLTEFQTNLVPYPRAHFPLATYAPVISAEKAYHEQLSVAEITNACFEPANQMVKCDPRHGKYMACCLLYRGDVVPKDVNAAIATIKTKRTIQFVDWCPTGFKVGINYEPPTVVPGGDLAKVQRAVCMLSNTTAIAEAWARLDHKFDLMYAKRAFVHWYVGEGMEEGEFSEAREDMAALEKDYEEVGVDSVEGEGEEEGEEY
T1 sequence (P02554 whole entry, looked up): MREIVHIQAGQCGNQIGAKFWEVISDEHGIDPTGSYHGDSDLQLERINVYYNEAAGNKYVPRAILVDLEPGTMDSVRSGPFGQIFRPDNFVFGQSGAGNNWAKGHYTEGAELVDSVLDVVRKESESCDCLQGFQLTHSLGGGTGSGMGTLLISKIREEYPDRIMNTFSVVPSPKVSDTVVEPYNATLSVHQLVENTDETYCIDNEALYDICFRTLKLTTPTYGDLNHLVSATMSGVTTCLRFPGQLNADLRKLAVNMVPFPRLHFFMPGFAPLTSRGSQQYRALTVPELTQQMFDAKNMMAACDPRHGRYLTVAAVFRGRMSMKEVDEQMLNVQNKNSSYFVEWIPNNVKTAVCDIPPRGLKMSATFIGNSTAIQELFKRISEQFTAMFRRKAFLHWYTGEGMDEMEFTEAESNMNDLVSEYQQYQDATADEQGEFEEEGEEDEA

| Activity [1] [%] | Activity [2] [%] | Activity [3] [%] | Activity [6] [%] | Activity [7] [%] | Activity [8] [%] | SMILES | IC50 [4] [µM] | IC50 [5] [µM] |
| --- | --- | --- | --- | --- | --- | --- | --- | --- |
| 32 | 100 |  |  |  |  | CC(=O)O[C@H]1C(=O)[C@@]2(C)[C@H]([C@H](OC(=O)c3ccccc3)[C@]3(O)C[C@H](OC(=O)[C@H](O)[C@@H](NC(=O)c4ccccc4)c4ccccc4)C(C)=C1C3(C)C)[C@]1(OC(C)=O)CO[C@@H]1C[C@@H]2O |  |  |
|  |  | 42 | 149 |  |  | CO[C@@H]1[C@@H](O)[C@H](O[C@H]2[C@H](O[C@@H]3[C@@H](O)[C@H](O[C@H]4C[C@@H]5C(=CC[C@]6(C)[C@@H]([C@H](C)CC[C@H](OS(=O)(=O)O)C(C)C)CC[C@@H]56)[C@@]5(C)CC[C@H](OS(=O)(=O)O)C[C@H]45)O[C@H](CO)[C@H]3O)OC[C@@H](O)[C@@H]2O)O[C@H](C)[C@H]1O [NOVAEGUINOSIDE C] | 0.7 | 1.3 |
|  |  |  |  |  |  | CC[C@@]1(O)C(=O)OCc2c1cc1n(c2=O)Cc2cc3cc(O)ccc3nc2-1 [HYDROXYCAMPTOTHECIN] | 0.4 | 0.18 |
|  |  |  |  | 23 | 85 | CO[C@@H]1[C@@H](O)[C@H](O[C@H]2[C@H](O[C@@H]3[C@@H](O)[C@H](O[C@H]4C[C@@H]5C(=CC[C@]6(C)[C@@H]([C@H](C)/C=C/[C@@H](C)[C@@H](C)C(=O)NCCS(=O)(=O)O)CC[C@@H]56)[C@@]5(C)CC[C@H](OS(=O)(=O)O)C[C@H]45)O[C@H](CO)[C@H]3O)OC[C@@H](O)[C@@H]2O)O[C@H](C)[C@H]1O [NOVAEGUINOSIDE D] | 4.1 | 4.6 |
